ChEMBL document CHEMBL4229333, “Effects of rigidity on the selectivity of protein kinase inhibitors” (Eur J Med Chem, 2018)

How the values were obtained:
[1] = molecular target: Serine/threonine-protein kinase D1 (Homo sapiens) (UniProt Q15139); assay: Inhibition of PRKD1 (unknown origin) at 1 uM by mobility shift microfluidics platform based assay relative to control
[2] = molecular target: BDNF/NT-3 growth factors receptor (Homo sapiens) (UniProt Q16620); assay: Inhibition of TRKB (unknown origin) at 1 uM by mobility shift microfluidics platform based assay relative to control
[3] = molecular target: Tyrosine-protein kinase Fyn (Homo sapiens) (UniProt P06241); assay: Inhibition of FYN (unknown origin) at 1 uM by mobility shift microfluidics platform based assay relative to control
[4] = molecular target: Fibroblast growth factor receptor 2 (Homo sapiens) (UniProt P21802); assay: Inhibition of FGFR2 (unknown origin) at 1 uM by mobility shift microfluidics platform based assay relative to control
[5] = molecular target: Ephrin type-A receptor 5 (Homo sapiens) (UniProt P54756); assay: Inhibition of EPH-A5 (unknown origin) at 1 uM by mobility shift microfluidics platform based assay relative to control
[6] = molecular target: Mitogen-activated protein kinase 11 (Homo sapiens) (UniProt Q15759); assay: Inhibition of P38-beta (unknown origin) at 1 uM by mobility shift microfluidics platform based assay relative to control
[7] = molecular target: Serine/threonine-protein kinase 24 (Homo sapiens) (UniProt Q9Y6E0); assay: Inhibition of MST3 (unknown origin) at 1 uM by mobility shift microfluidics platform based assay relative to control
[8] = molecular target: Dual specificity tyrosine-phosphorylation-regulated kinase 1B (Homo sapiens) (UniProt Q9Y463); assay: Inhibition of DYRK1B (unknown origin) at 1 uM by mobility shift microfluidics platform based assay relative to control
[9] = molecular target: Protein-tyrosine kinase 2-beta (Homo sapiens) (UniProt Q14289); assay: Inhibition of PYK2 (unknown origin) at 1 uM by mobility shift microfluidics platform based assay relative to control
[10] = molecular target: Receptor tyrosine-protein kinase erbB-4 (Homo sapiens) (UniProt Q15303); assay: Inhibition of ERB-B4 (unknown origin) at 1 uM by mobility shift microfluidics platform based assay relative to control
[11] = molecular target: Serine/threonine-protein kinase Nek7 (Homo sapiens) (UniProt Q8TDX7); assay: Inhibition of NEK7 (unknown origin) at 1 uM by mobility shift microfluidics platform based assay relative to control
[12] = molecular target: Tyrosine-protein kinase SYK (Homo sapiens) (UniProt P43405); assay: Inhibition of SYK (unknown origin) at 1 uM by mobility shift microfluidics platform based assay relative to control
[13] = molecular target: Phosphatidylinositol 4,5-bisphosphate 3-kinase catalytic subunit beta isoform (Homo sapiens) (UniProt P42338); assay: Inhibition of PI3K-beta (unknown origin) at 1 uM by mobility shift microfluidics platform based assay relative to control
[14] = molecular target: Mitogen-activated protein kinase kinase kinase 7 (Homo sapiens) (UniProt O43318); assay: Inhibition of TAK1 (unknown origin) at 1 uM by mobility shift microfluidics platform based assay relative to control
[15] = molecular target: Dual specificity protein kinase TTK (Homo sapiens) (UniProt P33981); assay: Inhibition of TTK (unknown origin) at 1 uM by mobility shift microfluidics platform based assay relative to control
Homo sapiens = organism: Homo sapiens; assay: Inhibition of CDK6/Cyclin D (unknown origin) at 1 uM by mobility shift microfluidics platform based assay relative to control
[16] = molecular target: Receptor-interacting serine/threonine-protein kinase 2 (Homo sapiens) (UniProt O43353); assay: Inhibition of RIPK2 (unknown origin) at 1 uM by mobility shift microfluidics platform based assay relative to control
[17] = molecular target: ALK tyrosine kinase receptor (Homo sapiens) (UniProt Q9UM73); assay: Inhibition of ALK (unknown origin) at 1 uM by mobility shift microfluidics platform based assay relative to control
[18] = molecular target: Serine/threonine-protein kinase B-raf (Homo sapiens) (UniProt P15056); assay: Inhibition of BRAF (unknown origin) at 1 uM by mobility shift microfluidics platform based assay relative to control
[19] = molecular target: RAC-beta serine/threonine-protein kinase (Homo sapiens) (UniProt P31751); assay: Inhibition of AKT2 (unknown origin) at 1 uM by mobility shift microfluidics platform based assay relative to control
[20] = tested on: Serine/threonine-protein kinase B-raf (Homo sapiens), P15056 [V600E]; assay: Ratio of IC50 for inhibition of BRAF V600E mutant (unknown origin) after 20 mins by immunoblotting assay to IC50 for inhibition of full length FLAG-tagged BRAF V600E mutant (unknown origin) expressed in HEK293 cells assessed as decrease in MEK phosphorylation by immunoblotting assay; format: cell-based
[21] = molecular target: Calcium/calmodulin-dependent protein kinase type 1D (Homo sapiens) (UniProt Q8IU85); assay: Inhibition of CAMK1D (unknown origin) at 1 uM by mobility shift microfluidics platform based assay relative to control
[22] = molecular target: Serine/threonine-protein kinase PAK 2 (Homo sapiens) (UniProt Q13177); assay: Inhibition of PAK2 (unknown origin) at 1 uM by mobility shift microfluidics platform based assay relative to control
[23] = molecular target: Aurora kinase C (Homo sapiens) (UniProt Q9UQB9); assay: Inhibition of AURORA-C (unknown origin) at 1 uM by mobility shift microfluidics platform based assay relative to control
[24] = molecular target: Ephrin type-A receptor 8 (Homo sapiens) (UniProt P29322); assay: Inhibition of EPH-A8 (unknown origin) at 1 uM by mobility shift microfluidics platform based assay relative to control
[25] = molecular target: Mitogen-activated protein kinase 10 (Homo sapiens) (UniProt P53779); assay: Inhibition of JNK3 (unknown origin) at 1 uM by mobility shift microfluidics platform based assay relative to control
Caco-2 = assay: Efflux ratio in human Caco2 cells in absence of P-gp inhibitor by LC-MS/MS analysis; format: ADME, cell-based
Outline: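 Caco-2 bidirectional transport, with compound concentrations measured by LC-MS/MS. Efflux ratio was calculated as Papp(B−A)/Papp(A−B).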

[26] = molecular target: 3-phosphoinositide-dependent protein kinase 1 (Homo sapiens) (UniProt O15530); assay: Inhibition of PDK1 (unknown origin) at 1 uM by mobility shift microfluidics platform based assay relative to control
[27] = molecular target: MAP kinase-activated protein kinase 2 (Homo sapiens) (UniProt P49137); assay: Inhibition of MAPKAPK2 (unknown origin) at 1 uM by mobility shift microfluidics platform based assay relative to control
[28] = molecular target: Serine/threonine-protein kinase PAK 6 (Homo sapiens) (UniProt Q9NQU5); assay: Inhibition of PAK6 (unknown origin) at 1 uM by mobility shift microfluidics platform based assay relative to control
[29] = molecular target: Tyrosine-protein kinase Fer (Homo sapiens) (UniProt P16591); assay: Inhibition of FER (unknown origin) at 1 uM by mobility shift microfluidics platform based assay relative to control
[30] = molecular target: Dual specificity mitogen-activated protein kinase kinase 2 (Homo sapiens) (UniProt P36507); assay: Inhibition of MEK2 (unknown origin) at 1 uM by mobility shift microfluidics platform based assay relative to control
[31] = molecular target: Tyrosine-protein kinase Srms (Homo sapiens) (UniProt Q9H3Y6); assay: Inhibition of SRMS (unknown origin) at 1 uM by mobility shift microfluidics platform based assay relative to control

Sequence of Tyrosine-protein kinase Fer (Homo sapiens) (P16591 whole entry, looked up): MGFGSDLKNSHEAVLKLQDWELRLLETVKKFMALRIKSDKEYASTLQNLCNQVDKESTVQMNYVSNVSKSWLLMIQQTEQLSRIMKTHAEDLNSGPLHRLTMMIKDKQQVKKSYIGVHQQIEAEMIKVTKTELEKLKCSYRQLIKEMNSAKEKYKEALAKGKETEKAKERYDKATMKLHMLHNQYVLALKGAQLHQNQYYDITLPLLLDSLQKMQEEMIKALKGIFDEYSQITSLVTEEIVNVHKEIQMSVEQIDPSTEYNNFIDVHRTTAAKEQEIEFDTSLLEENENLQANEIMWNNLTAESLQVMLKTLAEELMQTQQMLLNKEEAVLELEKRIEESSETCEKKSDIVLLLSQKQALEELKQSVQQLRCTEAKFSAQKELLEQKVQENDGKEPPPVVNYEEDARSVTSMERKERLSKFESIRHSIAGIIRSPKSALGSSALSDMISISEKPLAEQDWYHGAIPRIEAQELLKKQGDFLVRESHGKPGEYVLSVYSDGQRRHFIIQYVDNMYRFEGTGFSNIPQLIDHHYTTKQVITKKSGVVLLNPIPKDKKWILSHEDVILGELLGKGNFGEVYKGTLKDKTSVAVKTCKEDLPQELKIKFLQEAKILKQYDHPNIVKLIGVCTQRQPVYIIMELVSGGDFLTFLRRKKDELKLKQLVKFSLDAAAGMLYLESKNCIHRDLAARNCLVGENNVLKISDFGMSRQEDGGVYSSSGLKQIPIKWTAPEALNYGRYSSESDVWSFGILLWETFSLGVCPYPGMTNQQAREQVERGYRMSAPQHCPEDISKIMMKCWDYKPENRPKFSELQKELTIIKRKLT
Sequence of Dual specificity mitogen-activated protein kinase kinase 2 (Homo sapiens) (P36507 whole entry): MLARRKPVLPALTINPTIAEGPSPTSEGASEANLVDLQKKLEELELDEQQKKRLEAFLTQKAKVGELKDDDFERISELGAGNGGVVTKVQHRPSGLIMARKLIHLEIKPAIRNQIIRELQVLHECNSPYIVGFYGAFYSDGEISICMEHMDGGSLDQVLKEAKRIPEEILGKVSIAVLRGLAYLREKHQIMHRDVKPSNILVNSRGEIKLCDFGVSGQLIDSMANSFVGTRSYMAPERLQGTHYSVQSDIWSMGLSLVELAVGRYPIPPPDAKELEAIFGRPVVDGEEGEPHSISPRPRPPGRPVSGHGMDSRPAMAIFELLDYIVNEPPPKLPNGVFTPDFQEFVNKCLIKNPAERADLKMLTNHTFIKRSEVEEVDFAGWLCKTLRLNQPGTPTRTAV
Sequence of ALK tyrosine kinase receptor (Homo sapiens) (Q9UM73 19-1620 limits assumed): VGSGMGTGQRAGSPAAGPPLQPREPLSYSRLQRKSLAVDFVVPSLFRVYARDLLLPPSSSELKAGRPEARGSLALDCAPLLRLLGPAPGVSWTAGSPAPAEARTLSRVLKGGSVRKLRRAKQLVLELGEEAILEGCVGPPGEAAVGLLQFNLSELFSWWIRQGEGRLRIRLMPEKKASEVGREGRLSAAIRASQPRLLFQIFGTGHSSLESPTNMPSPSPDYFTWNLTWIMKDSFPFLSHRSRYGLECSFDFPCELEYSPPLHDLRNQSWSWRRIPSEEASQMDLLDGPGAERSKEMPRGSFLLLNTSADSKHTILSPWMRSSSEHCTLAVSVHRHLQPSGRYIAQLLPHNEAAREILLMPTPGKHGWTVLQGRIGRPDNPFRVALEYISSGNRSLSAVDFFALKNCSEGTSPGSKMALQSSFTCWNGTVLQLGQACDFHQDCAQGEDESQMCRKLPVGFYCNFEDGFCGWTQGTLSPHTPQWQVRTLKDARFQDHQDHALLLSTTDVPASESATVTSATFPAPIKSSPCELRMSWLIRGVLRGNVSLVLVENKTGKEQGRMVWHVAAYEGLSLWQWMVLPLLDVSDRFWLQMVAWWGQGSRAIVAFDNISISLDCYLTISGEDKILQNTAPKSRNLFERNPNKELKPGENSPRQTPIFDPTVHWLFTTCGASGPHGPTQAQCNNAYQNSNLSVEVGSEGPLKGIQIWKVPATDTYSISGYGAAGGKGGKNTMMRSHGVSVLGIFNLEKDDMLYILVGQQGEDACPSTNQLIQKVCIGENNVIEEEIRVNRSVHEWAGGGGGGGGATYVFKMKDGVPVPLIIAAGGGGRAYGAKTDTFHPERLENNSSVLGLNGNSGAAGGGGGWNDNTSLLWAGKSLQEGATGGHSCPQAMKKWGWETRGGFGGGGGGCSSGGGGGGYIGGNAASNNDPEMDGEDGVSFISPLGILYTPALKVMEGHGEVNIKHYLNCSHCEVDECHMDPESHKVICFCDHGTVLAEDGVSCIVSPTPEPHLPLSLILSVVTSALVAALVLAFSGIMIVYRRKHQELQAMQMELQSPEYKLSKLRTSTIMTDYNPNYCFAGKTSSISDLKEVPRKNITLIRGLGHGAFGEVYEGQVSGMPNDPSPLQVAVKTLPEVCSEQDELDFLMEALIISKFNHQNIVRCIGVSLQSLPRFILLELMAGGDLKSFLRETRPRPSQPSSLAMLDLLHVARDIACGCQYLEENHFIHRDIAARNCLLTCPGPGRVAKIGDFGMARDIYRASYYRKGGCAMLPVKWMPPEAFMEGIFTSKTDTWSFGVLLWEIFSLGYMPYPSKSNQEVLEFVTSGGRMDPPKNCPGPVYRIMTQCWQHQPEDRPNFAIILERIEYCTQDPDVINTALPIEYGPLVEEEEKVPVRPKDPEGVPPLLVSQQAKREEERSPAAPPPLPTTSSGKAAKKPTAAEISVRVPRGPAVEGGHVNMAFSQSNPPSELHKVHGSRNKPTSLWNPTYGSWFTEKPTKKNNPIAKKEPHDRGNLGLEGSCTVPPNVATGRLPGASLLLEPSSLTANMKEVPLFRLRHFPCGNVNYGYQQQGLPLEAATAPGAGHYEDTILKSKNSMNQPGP
Sequence of Calcium/calmodulin-dependent protein kinase type 1D (Homo sapiens) (Q8IU85 whole entry, looked up): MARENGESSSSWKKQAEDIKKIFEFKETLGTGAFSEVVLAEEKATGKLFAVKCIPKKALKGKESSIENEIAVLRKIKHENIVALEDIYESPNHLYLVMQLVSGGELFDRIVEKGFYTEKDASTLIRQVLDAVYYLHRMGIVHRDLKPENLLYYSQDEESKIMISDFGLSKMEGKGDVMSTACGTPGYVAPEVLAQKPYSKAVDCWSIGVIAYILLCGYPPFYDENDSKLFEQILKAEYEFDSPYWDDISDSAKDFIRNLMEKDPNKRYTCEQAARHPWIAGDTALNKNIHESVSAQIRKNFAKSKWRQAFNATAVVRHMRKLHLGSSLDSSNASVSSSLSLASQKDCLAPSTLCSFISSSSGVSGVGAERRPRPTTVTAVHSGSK
Sequence of Ephrin type-A receptor 8 (Homo sapiens) (P29322 whole entry): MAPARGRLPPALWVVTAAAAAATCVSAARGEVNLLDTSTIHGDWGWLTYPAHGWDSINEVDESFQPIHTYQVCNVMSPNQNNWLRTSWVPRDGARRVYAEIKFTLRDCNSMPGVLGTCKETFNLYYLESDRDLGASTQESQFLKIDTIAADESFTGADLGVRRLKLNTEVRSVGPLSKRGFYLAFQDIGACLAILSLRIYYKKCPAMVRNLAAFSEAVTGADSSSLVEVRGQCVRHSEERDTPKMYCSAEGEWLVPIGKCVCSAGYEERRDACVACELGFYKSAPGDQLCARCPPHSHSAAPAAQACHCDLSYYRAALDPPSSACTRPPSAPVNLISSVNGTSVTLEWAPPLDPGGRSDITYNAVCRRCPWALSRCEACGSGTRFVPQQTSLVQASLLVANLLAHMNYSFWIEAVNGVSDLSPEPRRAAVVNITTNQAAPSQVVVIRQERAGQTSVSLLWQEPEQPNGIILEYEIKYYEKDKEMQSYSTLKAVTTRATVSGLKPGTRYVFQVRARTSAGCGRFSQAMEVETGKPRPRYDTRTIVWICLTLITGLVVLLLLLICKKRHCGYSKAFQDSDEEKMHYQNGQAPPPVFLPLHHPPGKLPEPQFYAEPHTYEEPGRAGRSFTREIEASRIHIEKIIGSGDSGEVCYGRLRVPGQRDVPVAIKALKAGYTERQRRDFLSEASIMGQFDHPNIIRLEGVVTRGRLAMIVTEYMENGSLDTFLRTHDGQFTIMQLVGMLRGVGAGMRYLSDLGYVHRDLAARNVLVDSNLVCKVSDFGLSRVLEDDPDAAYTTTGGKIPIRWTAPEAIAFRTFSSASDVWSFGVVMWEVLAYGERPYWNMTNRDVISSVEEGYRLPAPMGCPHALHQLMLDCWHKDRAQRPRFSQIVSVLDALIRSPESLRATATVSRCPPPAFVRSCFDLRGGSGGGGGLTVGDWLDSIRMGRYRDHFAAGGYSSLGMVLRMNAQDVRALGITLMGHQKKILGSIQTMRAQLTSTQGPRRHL
Sequence of Serine/threonine-protein kinase Nek7 (Homo sapiens) (Q8TDX7 whole entry, looked up): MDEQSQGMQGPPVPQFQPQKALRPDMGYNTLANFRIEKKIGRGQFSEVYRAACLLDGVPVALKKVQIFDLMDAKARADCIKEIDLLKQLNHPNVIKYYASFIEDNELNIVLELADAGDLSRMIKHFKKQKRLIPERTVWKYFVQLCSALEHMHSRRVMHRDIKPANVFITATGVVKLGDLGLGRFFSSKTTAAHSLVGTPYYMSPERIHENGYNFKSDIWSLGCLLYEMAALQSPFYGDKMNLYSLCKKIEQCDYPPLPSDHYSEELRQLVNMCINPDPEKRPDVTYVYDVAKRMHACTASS
Sequence of Mitogen-activated protein kinase 11 (Homo sapiens) (Q15759 whole entry): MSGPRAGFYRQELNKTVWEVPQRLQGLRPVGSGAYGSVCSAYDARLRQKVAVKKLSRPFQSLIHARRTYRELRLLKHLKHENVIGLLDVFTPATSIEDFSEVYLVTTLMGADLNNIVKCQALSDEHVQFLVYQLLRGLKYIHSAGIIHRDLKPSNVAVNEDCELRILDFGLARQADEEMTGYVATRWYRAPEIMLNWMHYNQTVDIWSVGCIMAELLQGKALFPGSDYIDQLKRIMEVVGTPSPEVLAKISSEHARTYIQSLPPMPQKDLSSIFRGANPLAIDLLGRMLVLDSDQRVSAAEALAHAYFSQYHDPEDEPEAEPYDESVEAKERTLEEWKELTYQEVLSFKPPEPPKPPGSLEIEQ

Compound | inhibition [1] | inhibition [2] | inhibition [3] | inhibition [4] | inhibition [5] | inhibition [6] | inhibition [7] | inhibition [8] | inhibition [9] | inhibition [10] | inhibition [11] | inhibition [12] | inhibition [13] | inhibition [14] | inhibition [15] | inhibition (Homo sapiens) | inhibition [16] | inhibition [17] | inhibition [18] | inhibition [19] | also measured
CC(C)n1nc(C#Cc2cccc3cc(-c4cccc(C(F)(F)F)c4)ncc23)c2c(N)ncnc21 | 3% | 13% | 85% | 96% | 95% | 3% | 3% | 1% | 1% | 4% | -2% | 6% | -5% | 5% | -3% | 0% | 82% | 1% | 92% | -10% | Ratio IC50 [20]: 2 to 4; inhibition [21]: 10%; inhibition [22]: -2%; inhibition [23]: -2%; inhibition [24]: 97%; inhibition [25]: 5%; Ratio (Caco-2): 3.2; inhibition [26]: 5%; inhibition [27]: 5%; inhibition [28]: 3%; inhibition [29]: 12%; inhibition [30]: 6%; inhibition [31]: 20%
CC(C)n1nc(C#Cc2cccc(NC(=O)c3cccc(C(F)(F)F)c3)c2)c2c(N)ncnc21 | 4% | 43% | 101% | 99% | 100% | 23% | 0% | 0% | 74% | 88% | 1% | -4% | 1% | 62% | 33% | -1% | 98% | 6% | 101% | 0% | Ratio IC50 [20]: 2 to 4; inhibition [21]: 7%; inhibition [22]: 1%; inhibition [23]: 33%; inhibition [24]: 100%; inhibition [25]: -8%; Ratio (Caco-2): 1.2; inhibition [26]: 4%; inhibition [27]: -1%; inhibition [28]: -1%; inhibition [29]: 40%; inhibition [30]: 25%; inhibition [31]: 55%
